Screening data from PubChem BioAssay.
Hits are enriched below; roughly 2.2% of the tested compounds scored in any of these assays.
DENV2 CPE = inhibitors of DENV2 cytopathic effect, primary screen, cell-based, plate reader, single concentration. CPE inhibition, % at 9.99 µM. 350,000 tested, 1.7% active. AID 651640, 2012. DENV2-infected cells, cytopathic effect rescue; in the data active = CPE inhibition above about 20%, passing the limit was not always enough; tested in BHK-21 cells;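 note: 0% = median of neutral control wells and 100% = median of positive control wells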
Statin myotox sup = suppressors of statin myotoxicity in C2C12 myotubes, primary screen, cell-based, single point, plate reader | C2C12 myotubes + simvastatin, ATP luminescence, 48 h; scaled: DMSO 0, geranylgeraniol control 100 | rescue of ATP level, % at 7.49 µM | 330,000 tested, 0.78% active | AID 602340, 2012;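 active = mean ATP rescue above about 67%, or every replicate alone reaching that limit, limit read from the data, passing the limit was not always enough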;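 note: myotubes were challenged with 10 µM simvastatin during compound exposure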
E-sel inducer = E-selectin induction in HUVECs, primary screen, imaging, HUVEC, immunofluorescence imaging, single point; 260,000 tested, 0.37% active; activation, % at 7.58 µM; normalized: neutral wells 0, TNF-alpha wells 100;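 active = mean E-selectin-positive cell signal at least 10% of the positive control, reached in at least 60% of replicates, without over 20% cell loss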
Target sequence (P16581 whole entry, looked up): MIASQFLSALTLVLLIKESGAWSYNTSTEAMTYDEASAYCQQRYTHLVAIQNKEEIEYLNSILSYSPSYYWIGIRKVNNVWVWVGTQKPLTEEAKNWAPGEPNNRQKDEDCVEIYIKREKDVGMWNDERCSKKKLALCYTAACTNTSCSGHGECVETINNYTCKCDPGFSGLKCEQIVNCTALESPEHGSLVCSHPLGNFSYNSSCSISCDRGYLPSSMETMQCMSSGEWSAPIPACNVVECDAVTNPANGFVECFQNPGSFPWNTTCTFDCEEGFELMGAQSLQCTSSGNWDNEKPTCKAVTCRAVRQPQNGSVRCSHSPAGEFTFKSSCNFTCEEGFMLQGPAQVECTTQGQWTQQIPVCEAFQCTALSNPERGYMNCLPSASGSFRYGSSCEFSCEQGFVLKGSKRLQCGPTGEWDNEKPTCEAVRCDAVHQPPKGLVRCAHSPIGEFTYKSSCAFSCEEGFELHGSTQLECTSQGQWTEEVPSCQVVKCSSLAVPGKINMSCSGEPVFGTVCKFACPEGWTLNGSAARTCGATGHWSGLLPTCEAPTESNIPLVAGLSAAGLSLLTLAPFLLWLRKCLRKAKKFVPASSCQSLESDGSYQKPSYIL
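assay system = HUVEC, human umbilical vein endothelial cells | input = 3,000 HUVEC seeded per well | medium = EGM-2 growth medium on 0.1% gelatin-coated wells | dosing = one compound dose added by pin transfer | signal = immunofluorescence imaging | read-out basis = % PE-positive cells | control set = TNF-alpha, DMSO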
* = called active by the depositor; / = no result shown.

SMILES	DENV2 CPE	Statin myotox sup	E-sel inducer
C[C@H](CO)N1C[C@H](C)[C@@H](CN(C)CC2CC2)Oc2cc(-c3ccccc3)ccc2S1(=O)=O	-2	-18	1
CCOC(=O)c1oc2cccc(O)c2c1C	/	-16	/
C[C@@H]1CN([C@@H](C)CO)C(=O)c2cc(NC(=O)Nc3ccc4c(c3)OCO4)ccc2O[C@H]1CN(C)Cc1ccc2c(c1)OCO2	-9	-23	0
CCOc1ccccc1NC(=O)c1ccccc1N(C)S(C)(=O)=O	/	151*	/
C[C@@H]1CN([C@H](C)CO)C(=O)c2cc(NC(=O)Cc3cn(C)c4ccccc34)ccc2O[C@@H]1CN(C)C(=O)Nc1cccc2ccccc12	-3	0	/
CCCN(CCC)CCNC(=O)C1CCCN(S(=O)(=O)c2ccc3c(c2)oc(=O)n3C)C1 (configuration not stated)	/	3	/
CN1c2ccc(-c3cccc(C#N)c3)cc2[C@@H]2[C@@H](CCN2S(=O)(=O)c2ccc(F)cc2)[C@@H]1CO	20	1	1
CC(C)c1ccc(NC(=O)C(c2ccccc2)N2CCN(C(=O)c3ccco3)CC2)cc1 (configuration not stated)	/	-26	/
COc1ccc(N2COC3c4cccc5cccc(c45)C32)cc1 (configuration not stated)	/	88*	4
COc1ccccc1C(=O)COC(=O)CCN=C1NS(=O)(=O)c2ccccc21	2	-3	/
O=C(Nc1ccc(F)cc1)N[C@@H]1CC[C@H](CCNS(=O)(=O)c2cccc(Cl)c2)O[C@H]1CO	-6	0	1
Cc1ccccc1NC(=O)c1ccc(S(=O)(=O)N(C)C)cc1	51*	/	0
O=S(=O)(c1ccccc1)[C@@]1(c2ccccc2)C[C@@H]2ON=C(c3cccc(Br)c3)[C@@H]2C1	/	-2	1
CCCN(C)C[C@H]1OCCCC[C@@H](C)Oc2ccc(NC(=O)NC(C)C)cc2C(=O)N([C@H](C)CO)C[C@@H]1C	0	/	/
CCOC(=O)N1CCC(NS(=O)(=O)c2ccc(C#N)cc2)CC1	47*	/	0
Cc1cc(C)cc(OCC(=O)OC/C(O)=C(\C#N)c2nc3ccccc3[nH]2)c1	/	/	0
CS(=O)(=O)N1CCCCN2[C@H](C1)[C@H](c1ccc(C3=CCCC3)cc1)[C@@H]2CO	-9	/	0
CC1(C)CNC(=O)c2sc(NC(=O)CN3CCOCC3)nc2C1	/	108*	/
COc1ccc(Cl)cc1N(C(=O)c1ccco1)C(C(=O)NC1CCCC1)c1ccncc1 (configuration not stated)	3	-8	0
C[C@@H]1CCCCO[C@H](CN(C)C(=O)C2CCCCC2)[C@@H](C)CN([C@@H](C)CO)C(=O)c2cc(NC(=O)Nc3cccc4ccccc34)ccc2O1	26*	/	0
CC(=O)c1cccc(NC(=O)c2ccc3c(c2)CCCC3)c1	15	-3	/
O=C(Cc1ccccn1)NCC[C@@H]1CC[C@@H](NC(=O)Nc2ccc(F)cc2)[C@H](CO)O1	1	5	-3
C[C@H]1CN([C@@H](C)CO)C(=O)c2cc(NS(=O)(=O)c3ccc(Cl)cc3)ccc2O[C@@H]1CN(C)S(=O)(=O)c1ccc(F)cc1	2	-13	0
CCCN1[C@H](C(=O)OC)[C@@H](CO)[C@@H]2Cn3c(ccc(-c4cccnc4)c3=O)[C@@H]21	-2	/	0
CCC(=O)Nc1ccc2c(c1)OC[C@H](C)N(Cc1cncnc1)C[C@@H](C)[C@H](OC)CN(C)C2=O	18	9	0
SMILES	DENV2 CPE	Statin myotox sup	E-sel inducer
Cc1nnc(SCC(=O)N(CC(C)C)c2c(N)n(Cc3ccccc3)c(=O)[nH]c2=O)n1N	79*	3	/
C[C@@H]1CCCCO[C@H](CN(C)C)[C@@H](C)CN([C@H](C)CO)C(=O)c2cc(NC(=O)C3CCCCC3)ccc2O1	11	-1	0
Cc1ccc(S(=O)(=O)Nc2ccc3c(c2)CC(=O)N([C@@H](C)CO)C[C@@H](C)[C@@H](CN(C)Cc2ccc(Oc4ccccc4)cc2)O3)cc1	9	14	-1
Cc1noc(C)c1S(=O)(=O)Nc1ccc2c(c1)C(=O)N([C@H](C)CO)C[C@H](C)[C@@H](CN(C)Cc1ccccc1)O2	2	-1	0
COc1ccc(-n2c(C)cc(C)c(C(C)=O)c2=S)cc1	-11	/	2
C[C@H]1CN([C@@H](C)CO)C(=O)c2cc(-c3ccccc3F)cnc2O[C@@H]1CN(C)C(=O)C1CC1	16	11	1
COCC(=O)N1[C@@H]2CN(C(=O)c3ccncc3)c3ccccc3[C@@H]2[C@@H]1CO	/	-14	0
Cc1noc(C)c1NC(=O)Nc1ccc2c(c1)C(=O)N([C@@H](C)CO)C[C@H](C)[C@H](CN(C)C(=O)Nc1ccc3c(c1)OCO3)O2	8	-3	0
COc1cc(/C=C/C(=O)O)ccc1O	3	-13	/
C/C=C/c1ccc2c(c1)O[C@@H](CN(C)CC1CC1)[C@@H](C)CN([C@H](C)CO)S2(=O)=O	/	5	-1
O=C(C1CC1)N1CC[C@@H]2[C@H]1c1cc(C#Cc3ccc(F)cc3)ccc1N[C@@H]2CO	27*	11	1
Cn1c2ccccc2c(=O)c2cc(C#Cc3ccccn3)ccc21	3	-25	0
OC[C@H]1[C@@H]2c3ccccc3NC[C@@H]2N1Cc1ccccc1Cl	33*	28	0
C[C@@H]1CN([C@H](C)CO)C(=O)c2cc(NS(=O)(=O)c3ccc(Cl)cc3)ccc2O[C@@H]1CN(C)Cc1ccc(C(=O)Nc2ccccc2N)cc1	11	97*	3
COc1ccc(CNc2ccccc2)cc1Br	/	17	/
C[C@@H]1CN([C@@H](C)CO)S(=O)(=O)c2ccc(-c3ccccc3)cc2O[C@@H]1CN(C)C	/	-16	0
O=C(C[C@H]1C=C[C@H](NC(=O)Nc2cc(F)ccc2F)[C@@H](CO)O1)Nc1ccccc1	-8	8	0
CCOC(=O)C1=C(C)N[C@@]2(O)c3ccccc3C(=O)[C@@]12O	/	130*	/
N#C[C@@H]1[C@@H](c2ccc(/C=C/c3ccccc3)cc2)[C@@H](CO)N1C(=O)C1CCCC1	26*	4	1
C/C=C/c1ccc([C@H]2[C@@H](CO)N3C(=O)CN(Cc4ccc(C)cc4)C[C@@H]23)cc1	7	/	0
CC=Cc1ccc2n(c1=O)C[C@@H]1[C@@H](CO)[C@H](C(=O)NCc3ccccc3)N(CC)[C@H]21 (mixture of isomers)	38*	/	0
CCOC(=O)[C@H]1[C@H]2COc3ccc(OC)cc3[C@@H]2N2C(=O)CN(Cc3ccco3)C(=O)[C@@]12C	-9	7	0
COCC(=O)N1CC2(C1)[C@@H](c1ccccc1)[C@@H](CO)N2C(=O)c1ccncc1	30*	/	0
